An excerpt weighted towards active compounds, which were near 6% of everything screened.
H69AR growth 86K: growth inhibitors of human H69AR lung tumor cells. H69AR lung tumor viability, ATP luminescence, 72 h; hits give low values. 6% of 85,000 active. AID 598. viability, % at 10 µM;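 active = viability at or below 40%; inactive = viability above 40%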;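 note: multidrug resistant small cell line overexpressing MRP-1 efflux transporter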
Lung fibro prol: blocks proliferation of human lung fibroblasts. LL 47 human lung fibroblast viability, ATP luminescence; hits give low values. 1.1% of 85,000 active. viability, % at 10 µM;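 active = viability at or below 50% in the single dose screen; inactive = viability above 50%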;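 note: compound exposure lasted 72 h before the ATP readout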
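Assay system: human lung fibroblast line LL 47, low passage. Input: 1,150 fibroblasts seeded per well. Times: overnight cell rest, 72 h compound treatment at 37 °C. Evaluation: % viability of median cell-only signal. Technique: luminescent ATP detection, CellTiter-Glo. Control set: cell-only wells, no compound.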
PTK2B oligo ant: antagonists of human Pyk2 oligomerization | Q14289 | 0.83% of 99,000 active | Q293 cells, Pyk2 FERM NanoBiT luminescence; hits give low values | z-score (the deposit names both 25 µM and 10 µM);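 active = Z-score of -3 or lower, scaled per plate to the spread of control and sample wells; inactive = z-score above -3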;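 note: negative z-score means lost luminescence so less FERM oligomerization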
cytoskel mod: alters cytoskeleton assembly in HUVEC cells; 0.18% of 91,000 active; inhibition, % at 2 µM; HUVEC TNFa F-actin phalloidin imaging, high content;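 active = inhibition above the batch mean plus 3 SD and confirmed as a hit by visual image inspection, cut at about 30% in these data, passing the limit was not always enough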
HUVEC inhibit: blocks proliferation of human endothelial cells | HUVEC proliferation, CellTiter-Glo luminescence, 72 h; hits give low values | viability, % at 10 µM (by protocol) | 1.1% of 86,000 active;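 active = viability at or below 30%; inactive = viability above 30%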
Jurkat tox 60K: cytotoxic compounds reducing Jurkat cell viability; Jurkat E6.1 viability, ATP luminescence, 48 h; inhibition, % at 4 µM; 1.2% of 56,000 active; AID 463;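 active = inhibition above the mean inhibition of all tested compounds plus 3 SD, cut at about 28% in these data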
A number is an active result.

How did COC(=O)c1c(C)oc2c1cc(NS(=O)(=O)c1cccs1)c1ccccc12 do in these assays?
H69AR growth 86K: 19.7; Lung fibro prol: inactive; PTK2B oligo ant: inactive; cytoskel mod: inactive; HUVEC inhibit: inactive

How did CCOC(=O)C1=C(c2ccccc2)NC(SC)=C(C#N)C1c1ccco1 (centres undefined) do in these assays?
H69AR growth 86K: inactive; Lung fibro prol: inactive; PTK2B oligo ant: inactive; HUVEC inhibit: inactive; Jurkat tox 60K: inactive

How did C#CCn1c(=NC(=O)c2ccc(Br)s2)sc2cccc(OC)c21 do in these assays?
H69AR growth 86K: 2.6; Lung fibro prol: 38; cytoskel mod: inactive; HUVEC inhibit: inactive

What do the screens show for `Cc1csc(SCCn2c(N3CCN(c4ccccc4)CC3)nc3c2c(=O)[nH]c(=O)n3C)n1`?
H69AR growth 86K: inactive; Lung fibro prol: inactive; PTK2B oligo ant: inactive; cytoskel mod: inactive; HUVEC inhibit: inactive; Jurkat tox 60K: inactive

How did Nc1nonc1-c1nc2ccccc2n1CC(=O)O do in these assays?
H69AR growth 86K: inactive; Lung fibro prol: inactive; PTK2B oligo ant: inactive; cytoskel mod: inactive; HUVEC inhibit: inactive

What do the screens show for `COc1ccc(C(=O)Nc2cc(C)c3c(=O)oc4ccccc4c3n2)cc1`?
H69AR growth 86K: 38.7; Lung fibro prol: inactive; cytoskel mod: inactive; HUVEC inhibit: inactive

Results for CCSc1ccc(NC(=O)c2cccnc2)cc1 ?
H69AR growth 86K: 33.1; Lung fibro prol: inactive; PTK2B oligo ant: inactive; cytoskel mod: inactive; HUVEC inhibit: inactive

Results for CCOC(=O)Cc1c(C)nc2c(-c3ccc(OC)cc3)c(C)nn2c1C ?
H69AR growth 86K: 23.1; Lung fibro prol: inactive; PTK2B oligo ant: inactive; cytoskel mod: inactive; HUVEC inhibit: inactive

Results for O=C(NC1CCCCC1)C(c1ccco1)N(Cc1cccs1)C(=O)Cn1nnc2ccccc21 (centres undefined) ?
H69AR growth 86K: inactive; Lung fibro prol: inactive; PTK2B oligo ant: inactive; cytoskel mod: inactive; HUVEC inhibit: inactive; Jurkat tox 60K: inactive

What do the screens show for `CCC(Sc1nc2ccccc2s1)C(=O)Nc1cc(C)on1` (centres undefined)?
H69AR growth 86K: inactive; Lung fibro prol: inactive; PTK2B oligo ant: inactive; cytoskel mod: inactive; HUVEC inhibit: inactive

What do the screens show for `CC(C)c1nnc(NC(=O)c2c(O)c3cccc4c3n(c2=O)CCC4)s1`?
H69AR growth 86K: 33.7; Lung fibro prol: inactive; PTK2B oligo ant: inactive; cytoskel mod: inactive; HUVEC inhibit: inactive; Jurkat tox 60K: inactive

How did Cc1ccc(C=Nc2ccccc2C(N)=O)cc1 do in these assays?
H69AR growth 86K: 22.1; Lung fibro prol: inactive; PTK2B oligo ant: inactive; cytoskel mod: inactive; HUVEC inhibit: inactive

What do the screens show for `O=C(CCSc1ccc(Cl)cc1)N1CCN(c2ncccn2)CC1`?
H69AR growth 86K: inactive; Lung fibro prol: 45; PTK2B oligo ant: inactive; cytoskel mod: inactive; HUVEC inhibit: inactive; Jurkat tox 60K: inactive

What do the screens show for `COc1ccc(Cl)cc1NC(=O)C1CCCO1` (centres undefined)?
H69AR growth 86K: inactive; Lung fibro prol: inactive; PTK2B oligo ant: inactive; cytoskel mod: inactive; HUVEC inhibit: inactive; Jurkat tox 60K: inactive

What do the screens show for `CCOc1ccc(N2CC(C(=O)Nc3ncccc3C)CC2=O)cc1` (centres undefined)?
PTK2B oligo ant: inactive; cytoskel mod: inactive

What do the screens show for `COc1ccc(S(=O)(=O)N(CC(=O)N/N=C/c2cccs2)c2ccc(C)cc2)cc1OC`?
PTK2B oligo ant: inactive; cytoskel mod: inactive

What do the screens show for `O=C(OCC#CCSc1nc2ccccc2o1)c1ccco1`?
H69AR growth 86K: inactive; Lung fibro prol: inactive; PTK2B oligo ant: inactive; cytoskel mod: inactive; HUVEC inhibit: inactive; Jurkat tox 60K: inactive

How did CCOc1ccc(S(=O)(=O)Nc2cc(Cl)ccc2O)cc1 do in these assays?
H69AR growth 86K: 17.3; Lung fibro prol: inactive; PTK2B oligo ant: inactive; cytoskel mod: inactive; HUVEC inhibit: inactive; Jurkat tox 60K: inactive

Results for COc1ccc(C(=O)c2ccc(N(C)C)cc2)c2ccccc12 ?
H69AR growth 86K: 27; Lung fibro prol: inactive; PTK2B oligo ant: inactive; cytoskel mod: inactive; HUVEC inhibit: inactive

What do the screens show for `Cc1cc(C)nc(N2CCC(C(=O)NCC3CCCCC3)CC2)n1`?
H69AR growth 86K: inactive; Lung fibro prol: inactive; PTK2B oligo ant: inactive; cytoskel mod: inactive; HUVEC inhibit: inactive; Jurkat tox 60K: inactive

Results for CCn1cc(C(=O)NCc2ccc3c(c2)OCO3)c(=O)c2cc(S(=O)(=O)N3CCOCC3)ccc21 ?
H69AR growth 86K: inactive; Lung fibro prol: inactive; PTK2B oligo ant: inactive; cytoskel mod: inactive; HUVEC inhibit: inactive; Jurkat tox 60K: inactive

How did COc1ccc(CC(=O)Nc2cc(C)ccn2)cc1 do in these assays?
H69AR growth 86K: inactive; Lung fibro prol: inactive; PTK2B oligo ant: inactive; cytoskel mod: inactive; HUVEC inhibit: inactive; Jurkat tox 60K: inactive

How did COc1ccc(N(CC(=O)Nc2cc(Cl)ccc2OC)S(=O)(=O)c2c(C)noc2C)cc1 do in these assays?
H69AR growth 86K: 24; Lung fibro prol: 48; PTK2B oligo ant: inactive; cytoskel mod: inactive; HUVEC inhibit: inactive; Jurkat tox 60K: 88

How did CCCCn1c(NC(=O)c2ccccc2)c(C#N)c2nc3ccccc3nc21 do in these assays?
PTK2B oligo ant: inactive; cytoskel mod: inactive; Jurkat tox 60K: inactive

Results for O=C(COC(=O)C1CCCCC1)Nc1ccc(N2CCCCC2)cc1 ?
H69AR growth 86K: 37.5; Lung fibro prol: inactive; PTK2B oligo ant: inactive; cytoskel mod: inactive; HUVEC inhibit: inactive

How did CCC(C)(C)NC(=O)C(c1ccc(C)o1)N(Cc1cccs1)C(=O)Cn1nnc2ccccc21 (centres undefined) do in these assays?
H69AR growth 86K: inactive; Lung fibro prol: 43.3; PTK2B oligo ant: inactive; cytoskel mod: inactive; HUVEC inhibit: inactive; Jurkat tox 60K: inactive

How did Cc1cccc(-n2ncc3c(N4CCN(c5nc(C)cc(C)n5)CC4)ncnc32)c1 do in these assays?
H69AR growth 86K: inactive; Lung fibro prol: inactive; HUVEC inhibit: inactive; Jurkat tox 60K: inactive

What do the screens show for `Cc1nc2nc(NCc3cccs3)nn2c(C)c1Cl`?
H69AR growth 86K: inactive; Lung fibro prol: inactive; PTK2B oligo ant: inactive; cytoskel mod: inactive; HUVEC inhibit: inactive

How did Cc1nnc2sc(-c3ccc(NC(=O)c4ccc(-c5ccc(Cl)cc5Cl)o4)cc3)nn12 do in these assays?
H69AR growth 86K: 8.2; Lung fibro prol: inactive; PTK2B oligo ant: inactive; cytoskel mod: inactive; HUVEC inhibit: 28.4; Jurkat tox 60K: inactive

How did COc1ccccc1-c1noc(-c2ccncc2)n1 do in these assays?
H69AR growth 86K: inactive; Lung fibro prol: inactive; PTK2B oligo ant: inactive; cytoskel mod: inactive; HUVEC inhibit: inactive; Jurkat tox 60K: inactive

Screens (PubChem BioAssay)
